From ChEMBL document CHEMBL3085726, “Tumor-targeting with novel non-benzoyl 6-substituted straight chain pyrrolo[2,3-d]pyrimidine antifolates via cellular uptake by folate receptor α and inhibition of de novo purine nucleotide biosynthesis” (J Med Chem, 2013)
Calls of active or inactive are those of the source. The rule behind the calls is not given here.

Columns and labels:
[1] = molecular target: Folate receptor beta (Homo sapiens) (UniProt P14207); test: Displacement of [3H]-folic acid from human folate receptor-beta expressed in Chinese hamster D4 cells after 15 mins; assay type: cell-based
Sequence of Folate receptor beta (Homo sapiens) (P14207 17-230 limits assumed): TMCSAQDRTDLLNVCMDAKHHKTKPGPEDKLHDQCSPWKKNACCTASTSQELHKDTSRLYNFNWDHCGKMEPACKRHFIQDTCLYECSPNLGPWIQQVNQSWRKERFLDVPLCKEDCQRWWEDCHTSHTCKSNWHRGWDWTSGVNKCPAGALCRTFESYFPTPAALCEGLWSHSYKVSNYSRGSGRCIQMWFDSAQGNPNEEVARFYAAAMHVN
How it was run: (§1)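 Cells (~1.6x10^6) rinsed with DPBS, then acidic buffer (10 mM sodium acetate, 150 mM NaCl, pH 3.5) to strip bound folate. Washed with ice-cold HEPES-buffered saline, pH 7.4. Incubated 15 min at 0°C with [3H]folic acid (50 nM, 0.5 Ci/mmol) plus a range of unlabeled ligand concentrations. Bound label normalized to protein (pmol/mg). […] Triplicate.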

[2] = molecular target: Folate receptor alpha (Homo sapiens) (UniProt P15328); test: Displacement of [3H]-folic acid from human folate receptor-alpha expressed in Chinese hamster RT16 cells after 15 mins; assay type: cell-based; how it was run: as §1
Sequence of Folate receptor alpha (Homo sapiens) (P15328 25-234 limits assumed): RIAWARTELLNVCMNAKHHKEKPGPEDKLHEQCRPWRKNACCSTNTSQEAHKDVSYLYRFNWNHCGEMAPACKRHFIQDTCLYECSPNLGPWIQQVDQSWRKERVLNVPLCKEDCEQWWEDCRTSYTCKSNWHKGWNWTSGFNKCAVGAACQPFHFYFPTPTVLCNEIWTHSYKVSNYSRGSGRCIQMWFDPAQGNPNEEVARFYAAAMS

KB [3] = test: Growth inhibition of human KB cells expressing human RFC/FRalpha/PCFT after 96 hrs by CellTiter-blue assay in presence of folic acid; assay type: functional, cell-based
KB [4] = test: Growth inhibition of human KB cells expressing human RFC/FRalpha/PCFT after 96 hrs by CellTiter-blue assay; assay type: functional, cell-based
[5] = Growth inhibition of Chinese hamster R2(VC) cells after 96 hrs by CellTiter-blue assay; conditions: Cricetulus griseus
R2 = test: Growth inhibition of Chinese hamster R2 cells expressing human PCFT4 after 96 hrs by CellTiter-blue assay; assay type: functional, cell-based, Cricetulus griseus; conditions: R2, 96 h
[6] = Growth inhibition of Chinese hamster D4 cells after 96 hrs by CellTiter-blue assay in presence of folic acid; assay type: functional, cell-based; conditions: Cricetulus griseus, D4, 96 h
[7] = Growth inhibition of Chinese hamster D4 cells after 96 hrs by CellTiter-blue assay; assay type: functional, cell-based; conditions: Cricetulus griseus, D4, 96 h
[8] = Growth inhibition of Chinese hamster RT16 cells after 96 hrs by CellTiter-blue assay in presence of folic acid; assay type: functional, cell-based; conditions: Cricetulus griseus, RT16, 96 h
How it was run: (§2)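 RT16 cells were first kept 3 days in folate-free RPMI. Cells were exposed to a drug concentration range with or without 200 nM folic acid to block FR uptake. After 96 h, CellTiter-blue fluorescence was read.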

[9] = Growth inhibition of Chinese hamster RT16 cells after 96 hrs by CellTiter-blue assay; assay type: functional, cell-based; conditions: Cricetulus griseus, RT16, 96 h; how it was run: as §2
[10] = Growth inhibition of Chinese hamster MTXRII-OuaR2-4 cells after 96 hrs by CellTiter-blue assay; conditions: Cricetulus griseus
[11] = Growth inhibition of Chinese hamster PC43-10 cells after 96 hrs by CellTiter-blue assay; assay type: functional, cell-based; conditions: Cricetulus griseus, PC43-10, 96 h
[12] = molecular target: Thymidylate synthase (Homo sapiens) (UniProt P04818); test: Inhibition of recombinant TS (unknown origin)
Sequence of Thymidylate synthase (Homo sapiens) (P04818 2-313 limits assumed): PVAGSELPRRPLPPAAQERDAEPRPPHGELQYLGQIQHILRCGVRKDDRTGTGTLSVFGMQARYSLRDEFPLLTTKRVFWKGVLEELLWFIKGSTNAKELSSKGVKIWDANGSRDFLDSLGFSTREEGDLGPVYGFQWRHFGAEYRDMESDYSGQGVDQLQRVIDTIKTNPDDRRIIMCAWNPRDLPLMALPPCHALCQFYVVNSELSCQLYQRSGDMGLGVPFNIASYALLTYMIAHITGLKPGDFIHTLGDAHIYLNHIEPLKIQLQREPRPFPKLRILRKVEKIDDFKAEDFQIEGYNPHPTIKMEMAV

[13] = molecular target: T1, Dihydrofolate reductase (Homo sapiens) (UniProt P00374); test: Inhibition of recombinant DHFR (unknown origin)
T1 sequence (whole entry): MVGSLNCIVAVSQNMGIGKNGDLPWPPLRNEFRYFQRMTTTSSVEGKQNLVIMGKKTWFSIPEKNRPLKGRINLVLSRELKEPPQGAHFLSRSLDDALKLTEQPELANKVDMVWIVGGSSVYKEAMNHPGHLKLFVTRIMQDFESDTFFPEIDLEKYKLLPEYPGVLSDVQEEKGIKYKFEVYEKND

KB [14] = test: Growth inhibition of human KB cells by CellTiter Blue fluorescence dye-based assay in presence of adenosine and AICA; assay type: functional, cell-based
How it was run: (§3)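 KB cells in complete folate-free RPMI 1640 with 2 nM leucovorin were exposed to a drug concentration range. Co-additions were adenosine (60 μM), thymidine (10 μM), both together, or AICA (320 μM). Cell density was read by CellTiter Blue fluorescence and normalized to drug-free cells. Data are representative of triplicate experiments.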

KB [15] = test: Growth inhibition of human KB cells by CellTiter Blue fluorescence dye-based assay in presence of thymidine; assay type: functional, cell-based; how it was run: as §3
[16] = molecular target: T2, Trifunctional purine biosynthetic protein adenosine-3 (Homo sapiens, UniProt P22102); test: In situ inhibition of GRAFTase in human KB cells assessed as incorporation of [14C]-glycine into [14C]-formyl GAR preincubated for 30 mins followed by [14C]-glycine addition measured after 15 hrs
T2 sequence (P22102 whole entry): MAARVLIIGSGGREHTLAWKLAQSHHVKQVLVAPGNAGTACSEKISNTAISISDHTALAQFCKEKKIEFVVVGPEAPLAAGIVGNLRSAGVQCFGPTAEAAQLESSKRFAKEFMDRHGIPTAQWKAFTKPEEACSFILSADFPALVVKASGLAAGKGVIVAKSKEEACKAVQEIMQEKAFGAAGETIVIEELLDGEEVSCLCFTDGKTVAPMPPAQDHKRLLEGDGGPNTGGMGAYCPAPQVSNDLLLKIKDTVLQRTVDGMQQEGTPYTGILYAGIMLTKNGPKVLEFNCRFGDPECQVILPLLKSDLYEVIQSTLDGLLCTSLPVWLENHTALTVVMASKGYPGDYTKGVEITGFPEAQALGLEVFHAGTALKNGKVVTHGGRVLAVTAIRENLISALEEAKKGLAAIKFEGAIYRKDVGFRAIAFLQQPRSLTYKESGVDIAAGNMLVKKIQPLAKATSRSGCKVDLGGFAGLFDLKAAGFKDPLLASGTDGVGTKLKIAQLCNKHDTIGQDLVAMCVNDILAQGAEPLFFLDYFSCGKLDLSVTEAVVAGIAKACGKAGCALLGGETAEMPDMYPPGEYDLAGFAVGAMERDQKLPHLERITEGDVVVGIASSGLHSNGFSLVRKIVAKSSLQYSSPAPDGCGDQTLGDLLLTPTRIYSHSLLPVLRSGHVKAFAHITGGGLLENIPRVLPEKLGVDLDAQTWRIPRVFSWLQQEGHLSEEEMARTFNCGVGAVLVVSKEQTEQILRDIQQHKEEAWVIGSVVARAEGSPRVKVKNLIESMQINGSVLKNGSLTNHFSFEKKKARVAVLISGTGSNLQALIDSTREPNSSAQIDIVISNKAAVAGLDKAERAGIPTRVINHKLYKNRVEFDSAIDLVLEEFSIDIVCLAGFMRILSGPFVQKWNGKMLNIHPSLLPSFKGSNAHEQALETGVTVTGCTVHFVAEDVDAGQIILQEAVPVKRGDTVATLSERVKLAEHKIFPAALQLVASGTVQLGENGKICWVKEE

| Structure (SMILES) | inhibition [1] | inhibition [2] | IC50 (KB [3]) [nM] | IC50 (KB [4]) [nM] | IC50 [5] [nM] | IC50 (R2) [nM] | IC50 [6] [nM] | IC50 [7] [nM] | IC50 [8] [nM] | IC50 [9] [nM] | IC50 [10] [nM] | IC50 [11] [nM] | inhibition [12] | inhibition [13] | growth inhibition (GI) (KB [14]) | growth inhibition (GI) (KB [15]) | IC50 [16] [nM] |
| --- | --- | --- | --- | --- | --- | --- | --- | --- | --- | --- | --- | --- | --- | --- | --- | --- | --- |
| Nc1nc(=O)c2nc(CNc3ccc(C(=O)N[C@@H](CCC(=O)O)C(=O)O)cc3)cnc2[nH]1 | Active | Active |  |  |  |  |  |  |  |  |  |  |  |  |  |  |  |
| Nc1nc2[nH]c(CCCCCCC(=O)O)cc2c(=O)[nH]1 |  |  | > 1000 | > 1000 | > 1000 | > 1000 | > 1000 | > 1000 | > 1000 | > 1000 | > 1000 | > 1000 |  |  |  |  |  |
| Nc1nc2[nH]c(CCCCCCCC(=O)N[C@@H](CCC(=O)O)C(=O)O)cc2c(=O)[nH]1 | Active | Active | > 1000 | 1.1 | > 1000 | > 1000 | > 1000 | 0.87 | > 1000 | 8.54 | > 1000 | > 1000 | inactive | inactive | inactive | Active | 5.49 |
| Nc1nc2[nH]c(CCCCCCc3ccc(C(=O)N[C@@H](CCC(=O)O)C(=O)O)cc3)cc2c(=O)[nH]1 |  |  |  |  | > 1000 | > 1000 |  |  |  |  |  |  |  |  |  |  |  |
| Nc1nc2[nH]c(CCCCCCCC(=O)O)cc2c(=O)[nH]1 |  |  | > 1000 | > 1000 | > 1000 | > 1000 | > 1000 | > 1000 | > 1000 | > 1000 | > 1000 | > 1000 |  |  |  |  |  |
| Cc1nc(=O)c2cc(CN(C)c3ccc(C(=O)N[C@@H](CCC(=O)O)C(=O)O)s3)ccc2[nH]1 [RALTITREXED] |  |  |  |  | > 1000 |  |  |  |  |  |  |  |  |  |  |  |  |
| Nc1nc2[nH]c(CCCCc3ccc(C(=O)N[C@@H](CCC(=O)O)C(=O)O)cc3)cc2c(=O)[nH]1 |  |  |  |  | > 1000 |  |  |  |  |  |  |  |  |  |  |  |  |
| CN(Cc1cnc2nc(N)nc(N)c2n1)c1ccc(C(=O)N[C@@H](CCC(=O)O)C(=O)O)cc1 [METHOTREXATE] |  |  |  |  | > 1000 |  |  |  |  |  |  |  |  |  |  |  |  |
| Nc1nc2[nH]c(CCCCCCC(=O)N[C@@H](CCC(=O)O)C(=O)O)cc2c(=O)[nH]1 | Active | Active | > 1000 | 7.9 | > 1000 | > 1000 | > 1000 | 10.6 | > 1000 | 47.1 | > 1000 | > 1000 | inactive | inactive | inactive | Active | 2.89 |
| C#CCC(Cc1cnc2nc(N)nc(N)c2n1)c1ccc(C(=O)N[C@@H](CCC(=O)O)C(=O)O)cc1 (mixture of isomers) [PRALATREXATE] |  |  | 1.94 | 0.47 | > 1000 | 57 |  |  | > 1000 | 168 | 819 | 0.69 |  |  |  |  |  |
| Nc1nc2[nH]c(CCCCCCCCC(=O)O)cc2c(=O)[nH]1 | inactive | Active | > 1000 | > 1000 | > 1000 | > 1000 | > 1000 | > 1000 | > 100 | > 10000 | > 1000 | > 1000 |  |  |  |  |  |
| Nc1nc2[nH]c(CCCCCCCCC(=O)N[C@@H](CCC(=O)O)C(=O)O)cc2c(=O)[nH]1 | Active | Active | > 1000 | 1.48 | > 1000 | > 1000 | > 1000 | 3.99 | > 10000 | 12.3 | > 1000 | > 1000 | inactive | inactive | inactive | Active | 9.62 |
| Nc1nc2[nH]c(CCCCCC(=O)O)cc2c(=O)[nH]1 |  |  | > 1000 | > 1000 | > 1000 | > 1000 | > 1000 | > 1000 | > 1000 | > 1000 | > 1000 | > 1000 |  |  |  |  |  |
| Nc1nc2c(c(=O)[nH]1)C[C@@H](CCc1ccc(C(=O)N[C@@H](CCC(=O)O)C(=O)O)cc1)CN2 [LOMETREXOL] |  |  |  |  | > 1000 |  |  |  |  |  |  |  |  |  |  |  |  |
| Nc1nc2[nH]c(CCCCCc3ccc(C(=O)N[C@@H](CCC(=O)O)C(=O)O)cc3)cc2c(=O)[nH]1 |  |  |  |  | > 1000 | > 1000 |  |  |  |  |  |  |  |  |  |  |  |
| Nc1nc2[nH]c(CCCCCC(=O)N[C@@H](CCC(=O)O)C(=O)O)cc2c(=O)[nH]1 | Active | Active | > 10000 | 200 | > 1000 | > 1000 | > 1000 | 214 | > 1000 | > 1000 | > 1000 | > 1000 |  |  |  |  |  |
| Nc1nc2[nH]c(CCCc3ccc(C(=O)N[C@@H](CCC(=O)O)C(=O)O)cc3)cc2c(=O)[nH]1 |  |  |  |  | > 1000 |  |  |  |  |  |  |  |  |  |  |  |  |
